Laboratory results reported in ChEMBL document CHEMBL3822354, “Synthesis and evaluation of 2-pyridinylpyrimidines as inhibitors of HIV-1 structural protein assembly” (Bioorg Med Chem Lett, 2016).
≈ marks a conversion by molar mass, not a printed value.

Key:
[1] = molecular target: Structural capsid protein (Human immunodeficiency virus 1, UniProt Q76129); assay: Inhibition of CAI-biotin peptide binding to GST-tagged HIV1 capsid C-terminal domain by alphascreen assay
Method in brief: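 Competitive AlphaScreen assay: test compound competes with CAI-biotin peptide for binding to GST-CA. IC50 is the compound concentration that lowers the AlphaScreen signal by 50%.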

[2] = Solubility of compound in PBS by UV spectral analysis; assay type: physicochemical
[3] = Cytotoxicity against human MT4 cells after 72 hrs by XTT assay; assay type: cell-based
Method in brief: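 The XTT read-out was run in parallel with the MT-4 infectivity assay, with two-fold serial compound dilutions on MT-4 cells.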

[4] = test system: Human immunodeficiency virus 1; assay: Antiviral activity against HIV1 NL4-3 infected in human MT4 cells assessed as inhibition of viral replication after 3 days by luciferase reporter gene assay; assay type: functional, organism-based; conditions: Human immunodeficiency virus 1, NL4-3, MT4, 72 h
Method in brief: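 Two-fold serial dilutions of compound were added to MT-4 cells infected with HIV-1 NL4-3 carrying a Renilla luciferase reporter. Replication was read as luciferase activity after 3 days. EC50 is the concentration inhibiting replication by 50%.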

Chain of Structural capsid protein (Q76129 whole entry, the tested form may be a part): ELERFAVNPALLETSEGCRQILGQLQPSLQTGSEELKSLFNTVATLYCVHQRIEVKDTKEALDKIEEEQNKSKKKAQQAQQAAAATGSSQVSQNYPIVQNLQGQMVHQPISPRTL

| Structure (SMILES) | IC50 [1] [µM] | solubility [2] [µM] | CC50 at 72 h [3] [µM] | EC50 [4] [µM] |
| --- | --- | --- | --- | --- |
| CC(=O)c1cccc(Nc2ccnc(-c3cccnc3)n2)c1 | 39 | 97 (≈ 28.2 µg/mL) | – | – |
| CC(=O)c1ccc(Nc2cc(C)nc(-c3cccnc3)n2)cc1F | 25 | 32 (≈ 10.3 µg/mL) | – | – |
| CC(=O)c1cc(Nc2cc(C)nc(-c3ccncc3)n2)ccc1F | 83 | 23 (≈ 7.41 µg/mL) | – | – |
| CCOC(=O)c1ccccc1Nc1ccnc(-c2cccnc2)n1 | > 100 | 94 (≈ 30.1 µg/mL) | – | – |
| CC(=O)c1ccc(Nc2cc(C)nc(-c3cccnc3)n2)cc1 | 12 | 94 (≈ 28.6 µg/mL) | 77 | 50 |
| CCOC(=O)c1cccc(Nc2ccnc(-c3cccnc3)n2)c1 | 21 | 92 (≈ 29.5 µg/mL) | – | – |
| Cc1cc(Nc2ccc(C(=O)NCCF)cc2)nc(-c2cccnc2)n1 | 8 | 99 (≈ 34.8 µg/mL) | 44 | 25 |
| CC(=O)c1ccc(Nc2cc(C)nc(-c3ccncc3)n2)cc1 | 54 | 6 (≈ 1.83 µg/mL) | – | – |
| Cc1cc(Nc2ccc(C(=O)NCCF)cc2F)nc(-c2cccnc2)n1 | 15 | 50 (≈ 18.5 µg/mL) | > 100 | > 100 |
| Cc1cc(Nc2ccc(C(=O)N3CCN(c4ccc(F)cc4)CC3)cc2)nc(-c2cccnc2)n1 | 20 | 42 (≈ 19.7 µg/mL) | – | – |
| CC(=O)c1cccc(Nc2cc(C)nc(-c3ccncc3)n2)c1 | > 100 | 29 (≈ 8.83 µg/mL) | – | – |
| Cc1cc(Nc2ccc(C(=O)NCCF)c(F)c2)nc(-c2ccncc2)n1 | > 100 | 9 (≈ 3.32 µg/mL) | – | – |
| Cc1cc(Nc2ccc(C(=O)N3CCN(C(=O)C4CCCO4)CC3)cc2)nc(-c2cccnc2)n1 (configuration not stated) | 54 | 99 (≈ 46.8 µg/mL) | – | – |
| CC(=O)c1ccc(Nc2ccnc(-c3ccncc3)n2)cc1 | > 100 | 37 (≈ 10.7 µg/mL) | – | – |
| CC(=O)c1ccc(F)c(Nc2cc(C)nc(-c3cccnc3)n2)c1 | > 100 | 58 (≈ 18.7 µg/mL) | – | – |
| CC(=O)c1cccc(Nc2cc(C)nc(-c3cccnc3)n2)c1 | 10 | 95 (≈ 28.9 µg/mL) | 64 | 23 |
| O=C(NCCF)c1ccc(Nc2ccnc(-c3ccncc3)n2)cc1 | > 100 | 97 (≈ 32.7 µg/mL) | – | – |
| O=C(NCCF)c1cc(Nc2ccnc(-c3cccnc3)n2)ccc1F | 68 | 97 (≈ 34.5 µg/mL) | – | – |

| Structure (SMILES) | IC50 [1] [µM] | solubility [2] [µM] | CC50 at 72 h [3] [µM] | EC50 [4] [µM] |
| --- | --- | --- | --- | --- |
| CC(=O)c1ccc(Nc2ccnc(-c3cccnc3)n2)cc1 | 53 | 98 (≈ 28.5 µg/mL) | – | – |
| CCOC(=O)c1ccc(Nc2ccnc(-c3cccnc3)n2)cc1 | 19 | 61 (≈ 19.5 µg/mL) | – | – |
| CC(=O)c1cc(Nc2cc(C)nc(-c3cccnc3)n2)ccc1F | 9 | 40 (≈ 12.9 µg/mL) | > 100 | > 100 |
| O=C(NCCF)c1ccc(Nc2ccnc(-c3cccnc3)n2)cc1 | 34 | 99 (≈ 33.4 µg/mL) | – | – |
| Cc1cc(Nc2cc(C(=O)NCCF)ccc2F)nc(-c2cccnc2)n1 | 52 | 98 (≈ 36.2 µg/mL) | – | – |
| CCOC(=O)c1cccc(Nc2ccnc(-c3ccncc3)n2)c1 | > 100 | 46 (≈ 14.7 µg/mL) | – | – |
| O=C(NCCF)c1ccc(Nc2ccnc(-c3cccnc3)n2)cc1F | 43 | 84 (≈ 29.8 µg/mL) | – | – |
| CCOC(=O)c1ccc(Nc2cc(C)nc(-c3cccnc3)n2)cc1 | 21 | 71 (≈ 23.7 µg/mL) | – | – |
| Fc1ccc(Nc2ccnc(-c3cccnc3)n2)cc1F | 38 | 67 (≈ 19 µg/mL) | – | – |
| Cc1cc(Nc2cc(F)c(F)c(F)c2)nc(-c2cccnc2)n1 | 22 | 73 (≈ 23.1 µg/mL) | – | – |
| CCOC(=O)c1ccc(Nc2ccnc(-c3ccncc3)n2)cc1 | 28 | 52 (≈ 16.7 µg/mL) | – | – |
| O=C(NCCF)c1ccc(Nc2ccnc(-c3cccnc3)n2)c(F)c1 | 73 | 96 (≈ 34.1 µg/mL) | – | – |
| Fc1ccc(Nc2ccnc(-c3ccncc3)n2)cc1F | 81 | 42 (≈ 11.9 µg/mL) | – | – |
| CCOC(=O)c1ccc(Nc2ccnc(-c3cccnc3)n2)c(F)c1 | 30 | 53 (≈ 17.9 µg/mL) | – | – |
| Cc1cc(Nc2ccc(C(=O)NCCF)cc2)nc(-c2ccncc2)n1 | > 100 | 40 (≈ 14.1 µg/mL) | – | – |
| CCOC(=O)c1ccc(Nc2cc(C)nc(-c3ccncc3)n2)cc1 | 36 | 4 (≈ 1.34 µg/mL) | – | – |
| Cc1cc(Nc2ccc(C(=O)NCCF)c(F)c2)nc(-c2cccnc2)n1 | 3 | 98 (≈ 36.2 µg/mL) | 35 | 20 |
